In ChEMBL document CHEMBL5046217, “Discovery of New Imidazo[2,1-b]thiazole Derivatives as Potent Pan-RAF Inhibitors with Promising In Vitro and In Vivo Anti-melanoma Activity” (J Med Chem, 2021):

Key:
[1] = system: Panel prostate (Carcinoma cell lines); experiment: Antiproliferative activity against human Panel prostate (Carcinoma cell lines) assessed as cell growth inhibition measured after 48 hrs by SRB assay
[2] = Cytotoxicity against human BJ cells assessed as cell growth inhibition incubated for 48 hrs by MTT assay; type: toxicity, cell-based
In short: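 BJ1 normal skin fibroblasts were seeded at 10 × 10³ cells/well with compound in triplicate wells and grown in DMEM-F12 at 37 °C, 5% CO₂, across an eight-point dilution series. Growth inhibition was calculated as (1 − T/C) × 100, and IC50 was taken from the dose–response curve.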

[3] = molecular target: Mitogen-activated protein kinase 14 (Homo sapiens, UniProt Q16539); experiment: Inhibition of MAPK14 (unknown origin) incubated for 1 hr by qPCR analysis
In short: (§1)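 Competition binding assay. Kinases were either T7-phage-tagged (grown in an E. coli BL21-derived host) or expressed in HEK-293 cells and DNA-tagged. […] Bound kinase was eluted with non-biotinylated ligand and quantified by qPCR.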

LOX IMVI = experiment: Antiproliferative activity against human LOX IMVI cells assessed as cell growth inhibition measured after 48 hrs by SRB assay
[4] = molecular target: Mitogen-activated protein kinase 8 (Homo sapiens, UniProt P45983); experiment: Inhibition of MAPK8 (unknown origin) incubated for 1 hr by qPCR analysis; in short: as §1
[5] = system: Panel colon (Carcinoma cell lines); experiment: Antiproliferative activity against human Panel colon (Carcinoma cell lines) assessed as cell growth inhibition measured after 48 hrs by SRB assay
[6] = system: Panel leukemia (Carcinoma cell lines); experiment: cells; details: Homo sapiens, 48 h, read-out: INH
[7] = molecular target: T1, Receptor-type tyrosine-protein kinase FLT3 (Homo sapiens, UniProt P36888); experiment: Inhibition of FLT3 (unknown origin) incubated for 1 hr by qPCR analysis; in short: as §1
T1 sequence (P36888 whole entry): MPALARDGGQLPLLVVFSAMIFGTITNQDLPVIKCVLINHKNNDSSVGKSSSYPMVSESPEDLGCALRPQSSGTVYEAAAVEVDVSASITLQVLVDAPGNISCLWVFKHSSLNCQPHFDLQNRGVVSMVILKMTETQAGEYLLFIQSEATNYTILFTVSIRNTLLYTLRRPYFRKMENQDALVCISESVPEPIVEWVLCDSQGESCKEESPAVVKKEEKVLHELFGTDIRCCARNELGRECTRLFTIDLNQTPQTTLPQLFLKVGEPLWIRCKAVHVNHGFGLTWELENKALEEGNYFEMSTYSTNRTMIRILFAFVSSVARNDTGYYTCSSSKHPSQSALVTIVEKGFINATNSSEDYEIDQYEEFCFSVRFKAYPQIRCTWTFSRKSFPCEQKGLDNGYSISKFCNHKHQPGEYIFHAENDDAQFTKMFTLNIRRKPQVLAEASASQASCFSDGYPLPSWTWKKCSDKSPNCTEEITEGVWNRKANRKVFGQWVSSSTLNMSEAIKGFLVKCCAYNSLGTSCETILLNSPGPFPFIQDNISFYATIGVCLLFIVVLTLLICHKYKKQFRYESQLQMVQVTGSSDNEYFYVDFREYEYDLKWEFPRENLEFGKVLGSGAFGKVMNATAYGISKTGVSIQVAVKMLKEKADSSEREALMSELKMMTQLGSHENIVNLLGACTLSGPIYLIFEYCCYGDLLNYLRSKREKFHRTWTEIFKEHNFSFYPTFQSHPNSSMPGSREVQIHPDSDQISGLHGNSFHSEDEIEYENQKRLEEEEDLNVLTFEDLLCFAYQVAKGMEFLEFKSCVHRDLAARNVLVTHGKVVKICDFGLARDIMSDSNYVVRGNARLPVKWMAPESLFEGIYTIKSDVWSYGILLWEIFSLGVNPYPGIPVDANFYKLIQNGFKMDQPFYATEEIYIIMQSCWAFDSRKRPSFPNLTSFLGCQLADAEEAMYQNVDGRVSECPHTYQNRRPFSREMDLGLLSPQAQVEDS

Sequence of Mitogen-activated protein kinase 8 (P45983 whole entry): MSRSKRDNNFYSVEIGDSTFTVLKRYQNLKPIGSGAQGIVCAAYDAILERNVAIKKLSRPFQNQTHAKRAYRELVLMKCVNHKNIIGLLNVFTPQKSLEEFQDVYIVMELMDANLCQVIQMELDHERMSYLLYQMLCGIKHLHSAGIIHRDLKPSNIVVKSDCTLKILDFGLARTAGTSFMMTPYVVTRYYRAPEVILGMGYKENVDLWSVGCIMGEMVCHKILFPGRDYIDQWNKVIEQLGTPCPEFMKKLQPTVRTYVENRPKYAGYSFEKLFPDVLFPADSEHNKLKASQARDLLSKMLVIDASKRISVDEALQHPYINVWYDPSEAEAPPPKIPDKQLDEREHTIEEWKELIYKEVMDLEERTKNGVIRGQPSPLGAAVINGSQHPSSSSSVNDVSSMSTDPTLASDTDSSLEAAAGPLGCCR
Sequence of Mitogen-activated protein kinase 14 (Q16539 whole entry): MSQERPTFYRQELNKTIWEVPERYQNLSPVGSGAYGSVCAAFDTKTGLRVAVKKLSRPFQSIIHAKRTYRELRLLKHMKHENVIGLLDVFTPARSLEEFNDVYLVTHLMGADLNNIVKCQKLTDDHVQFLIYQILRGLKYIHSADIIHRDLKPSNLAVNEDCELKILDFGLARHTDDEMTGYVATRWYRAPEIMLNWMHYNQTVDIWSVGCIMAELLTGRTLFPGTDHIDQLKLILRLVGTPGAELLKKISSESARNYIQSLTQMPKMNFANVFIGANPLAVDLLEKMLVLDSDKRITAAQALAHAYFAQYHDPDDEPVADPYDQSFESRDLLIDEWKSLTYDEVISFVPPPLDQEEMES

IC50 [1]: 2380 nM | IC50 [3]: 1780 nM | IC50 [4]: 1870 nM | IC50 [5]: 3020 nM | IC50 [7]: 1480 nM
Compound: O=S(=O)(NCCCNc1nccc(-c2c(-c3cccc(O)c3)nc3sccn23)n1)c1cccc(F)c1
IC50 at 48 h [2]: 45200 nM | IC50 (LOX IMVI): 1910 nM | inhibition at 10 µM [6]: 93.8%
